pKi: −log10 of the molar value.
What was measured:
[1] = target: T1, 5-hydroxytryptamine receptor 2C (Homo sapiens, UniProt P28335); assay: Binding affinity towards cloned human 5-hydroxytryptamine 2C receptor expressed in HEK 293 cells using [3H]mesulergine as radioligand; type: cell-based, HEK293
T1 sequence (P28335 whole entry): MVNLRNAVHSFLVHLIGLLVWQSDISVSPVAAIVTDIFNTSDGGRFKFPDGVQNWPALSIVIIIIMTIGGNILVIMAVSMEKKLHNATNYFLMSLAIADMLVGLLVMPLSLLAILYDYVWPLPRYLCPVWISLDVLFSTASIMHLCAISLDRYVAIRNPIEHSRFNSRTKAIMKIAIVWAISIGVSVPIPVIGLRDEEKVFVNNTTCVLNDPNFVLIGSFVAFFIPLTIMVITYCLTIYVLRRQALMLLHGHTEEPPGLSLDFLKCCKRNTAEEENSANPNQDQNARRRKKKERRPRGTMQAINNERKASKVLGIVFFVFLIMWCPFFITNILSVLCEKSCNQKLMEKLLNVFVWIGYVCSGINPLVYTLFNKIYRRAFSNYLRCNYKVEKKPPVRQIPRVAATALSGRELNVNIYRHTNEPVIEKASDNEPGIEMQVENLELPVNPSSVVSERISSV

[2] = target: 5-hydroxytryptamine receptor 2A (Homo sapiens, UniProt P28223); assay: Binding affinity towards human 5-hydroxytryptamine 2A receptor expressed in HEK 293 cells using [3H]ketanserin as radioligand; type: cell-based, HEK293
Procedure, shortened: (§1)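 Radioligand binding on human cloned receptors stably expressed in HEK 293 cells; 5-HT2A labelled with [3H]ketanserin, 5-HT2B with [3H]-5-HT. Values are means of at least two determinations, each within 0.2 log unit of the mean.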

[3] = organism: Rattus norvegicus; assay: The dose required to reverse […]- induced hypolocomotion in rat by 50 %; type: functional; settings: ip, 0.5 h, read-out: ID50 (the source's name)
[4] = target: 5-hydroxytryptamine receptor 2B (Homo sapiens, UniProt P41595); assay: Binding affinity towards cloned human 5-hydroxytryptamine 2B receptor expressed in HEK 293 cells using [3H]5-HT as radioligand; type: cell-based, HEK293; procedure, shortened: as §1
[5] = system: Rattus norvegicus; assay: Percentage change punished lever presses from mean score on 6-8 rats(P<0.001) at 1 mg/kg po1h pretest; type: functional
[6] = system: Rattus norvegicus; assay: Percentage change unpunished lever presses from mean score on 6-8 rats at 10 mg/kg po1h pretest; type: functional
[7] = system: Rattus norvegicus; assay: Percentage change unpunished lever presses from mean score on 6-8 ratsP<0.01) at 1 mg/kg po1h pretest; type: functional
[8] = system: Rattus norvegicus; assay: Percentage change unpunished lever presses from mean score on 6-8 rats at 20 mg/kg po1h pretest; type: functional
[9] = system: Rattus norvegicus; assay: Percentage change punished lever presses from mean score on 6-8 rats(P<0.001) at 20 mg/kg po1h pretest; type: functional
[10] = system: Rattus norvegicus; assay: Percentage change unpunished lever presses from mean score on 6-8 rats at 0.5 mg/kg po1h pretest; type: functional
[11] = system: Rattus norvegicus; assay: Percentage change punished lever presses from mean score on 6-8 rats(P<0.01) at 5 mg/kg po1h pretest; type: functional
[12] = system: Rattus norvegicus; assay: Percentage change unpunished lever presses from mean score on 6-8 rats at 5 mg/kg po1h pretest; type: functional
[13] = system: Rattus norvegicus; assay: Percentage change punished lever presses from mean score on 6-8 rats at 0.5 mg/kg po1h pretest; type: functional
[14] = system: Rattus norvegicus; assay: Percentage change punished lever presses from mean score on 6-8 rats(P<0.001) at 10 mg/kg po1h pretest; type: functional
[15] = system: Rattus norvegicus; assay: Percentage change unpunished lever presses from mean score on 6-8 ratsP<0.05)at 2 mg/kg po1h pretest; type: functional
[16] = system: Rattus norvegicus; assay: Percentage change punished lever presses from mean score on 6-8 rats(P<0.001) at 2 mg/kg po1h pretest; type: functional

Sequence of 5-hydroxytryptamine receptor 2B (P41595 whole entry): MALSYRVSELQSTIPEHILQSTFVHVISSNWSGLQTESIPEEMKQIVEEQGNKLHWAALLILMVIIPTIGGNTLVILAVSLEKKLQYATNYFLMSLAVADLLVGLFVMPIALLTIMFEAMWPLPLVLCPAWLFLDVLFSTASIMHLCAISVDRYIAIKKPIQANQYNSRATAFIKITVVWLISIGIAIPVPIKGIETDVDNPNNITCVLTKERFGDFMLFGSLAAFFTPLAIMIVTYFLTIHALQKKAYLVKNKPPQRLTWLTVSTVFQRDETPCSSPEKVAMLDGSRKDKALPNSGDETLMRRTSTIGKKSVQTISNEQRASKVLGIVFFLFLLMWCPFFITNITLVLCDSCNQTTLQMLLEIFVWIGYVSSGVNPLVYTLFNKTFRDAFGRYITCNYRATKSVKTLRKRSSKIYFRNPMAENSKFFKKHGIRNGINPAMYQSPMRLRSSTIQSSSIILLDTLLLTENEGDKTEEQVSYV
Sequence of 5-hydroxytryptamine receptor 2A (P28223 whole entry): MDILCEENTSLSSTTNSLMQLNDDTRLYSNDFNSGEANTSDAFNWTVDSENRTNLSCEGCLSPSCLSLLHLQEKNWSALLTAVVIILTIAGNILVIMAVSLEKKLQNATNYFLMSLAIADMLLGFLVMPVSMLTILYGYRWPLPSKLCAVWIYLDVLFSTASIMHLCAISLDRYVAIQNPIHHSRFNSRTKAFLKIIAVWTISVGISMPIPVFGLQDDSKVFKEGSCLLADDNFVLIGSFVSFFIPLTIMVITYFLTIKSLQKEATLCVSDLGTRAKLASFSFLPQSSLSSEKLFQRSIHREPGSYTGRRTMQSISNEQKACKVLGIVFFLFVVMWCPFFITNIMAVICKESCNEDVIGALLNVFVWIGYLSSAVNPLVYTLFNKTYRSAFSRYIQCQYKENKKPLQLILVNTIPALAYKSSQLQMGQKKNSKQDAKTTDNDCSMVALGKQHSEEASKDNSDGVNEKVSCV

| pKi [1] | pKi [2] | Compound | further results |
| --- | --- | --- | --- |
| 8.50 | 7.00 | O=C(Nc1cccnc1)N1CCc2cc(I)c(Cl)cc21 |  |
| 7.80 | < 5.20 | CC(C)Oc1cc2c(cc1Cl)N(C(=O)Nc1cccnc1)CC2 | ED50 [3]: 4 mg/kg |
| 7.60 | < 5.20 | CC(C)c1cc2c(cc1C(F)(F)F)N(C(=O)Nc1cccnc1)CC2 |  |
| 8.50 | 7.20 | Cc1cc2c(cc1I)N(C(=O)Nc1cccnc1)CC2 |  |
| 7.60 | 5.50 | CSc1cc2c(cc1OC(F)(F)F)N(C(=O)Nc1cccnc1)CC2 |  |
| 8.20 | < 5.20 | CCCSc1cc2c(cc1C(F)(F)F)N(C(=O)Nc1cccnc1)CC2 | pKi [4]: 7.80 |
| 8.30 | 6.40 | CCc1cc2c(cc1Cl)N(C(=O)Nc1cccnc1)CC2 |  |
| 7.90 | 5.40 | COc1cc2c(cc1C(F)(F)C(F)(F)F)N(C(=O)Nc1cccnc1)CC2 |  |
| 7.30 | 5.60 | CSc1cc2c(cc1Br)CCN2C(=O)Nc1cccnc1 |  |
| 8.50 | 5.80 | CC(C)Oc1cc2c(cc1C(F)(F)F)N(C(=O)Nc1cccnc1)CC2 | pKi [4]: 8.40; ED50 [3]: 1.4 mg/kg |
| 8.70 | 6.30 | CSc1cc2c(cc1I)N(C(=O)Nc1cccnc1)CC2 | ED50 [3]: 3.2 mg/kg |
| 6.80 | 5.30 | Cc1ccc2c(c1)CCN2C(=O)Nc1cccnc1 |  |
| 6.90 | 5.40 | O=C(Nc1cccnc1)N1CCc2cc(-c3ccccc3)c(Cl)cc21 |  |
| 7.10 | 5.70 | CC(C)c1ccc2c(c1)CCN2C(=O)Nc1cccnc1 |  |
| 8.20 | 6.80 | O=C(Nc1cccnc1)N1CCc2cc(Cl)c(C(F)(F)F)cc21 |  |

The remaining lines, values behind:

| Compound | pKi [1] | pKi [2] | further results |
| --- | --- | --- | --- |
| O=C(Nc1cccnc1)N1CCc2ccc(C(F)(F)F)cc21 | 7.30 | 6.30 |  |
| O=C(Nc1cccnc1)N1CCc2cc(Cl)c(Cl)cc21 | 8.10 | 6.60 |  |
| O=C(Nc1cccnc1)N1CCc2ccc(Cl)cc21 | 7.30 | 6.10 |  |
| CSc1cc2c(cc1C(F)(F)C(F)(F)F)N(C(=O)Nc1cccnc1)CC2 | 8.40 | 5.60 | pKi [4]: 7.50; ED50 [3]: 5 mg/kg |
| CSc1ccc2c(c1Cl)CCN2C(=O)Nc1cccnc1 | 7.20 | 5.30 |  |
| CSc1cc2c(cc1C(F)(F)F)N(C(=O)Nc1cccnc1)CC2 |  |  | Change [5]: 30%; ED50 [3]: 1.2 mg/kg; Change [6]: -2%; Change [7]: 10%; Change [8]: 0%; Change [9]: 76%; Change [10]: 3%; Change [11]: 38%; Change [12]: 2%; Change [13]: 6%; Change [14]: 46%; Change [15]: 4%; Change [16]: 36% |
| O=C(Nc1cccnc1)N1CCc2ccccc21 | 5.90 |  |  |
| Cc1ccc2c(c1I)CCN2C(=O)Nc1cccnc1 | 7.60 | 5.60 |  |
| O=C(Nc1cccnc1)N1CCc2cc(Cl)ccc21 | 7.10 | 5.60 |  |
| Cc1ccc2c(c1Br)CCN2C(=O)Nc1cccnc1 | 8.10 | 6.90 |  |
| O=C(Nc1cccnc1)N1CCc2cc([N+](=O)[O-])ccc21 | 6.50 | < 5.20 |  |
